Data from ChEMBL document CHEMBL1137220, “2-(2-(dimethylaminomethyl)phenoxy)-5-iodophenylamine: an improved serotonin transporter imaging agent” (J Med Chem, 2004).
Several values for one entry are separate records, joined by “and”; a condition that tells them apart may be missing. Equal entries are not always repeated.

Assays:
[1] = Biodistribution in rat lung was determined after 240 min of intravenous administration of the compound; [125I]- is used as radioactive isotope; format: ADME, organism-based; conditions: in vivo, 4 h
Summary of the method: (§1)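 Rats under ether anesthesia, three per group, received 10 μCi tracer in 0.2 mL saline into the femoral vein. They were killed by cardiac excision under ether at each time point. Organs were removed, weighed and counted. Percent dose per organ was calculated against a 1%-of-injected-dose standard counted at the same time.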

[2] = Regional brain distribution in rat hippocampus was determined after 11 hours of intravenous administration of the compound; [125I]- is used as radioactive isotope; format: ADME, tissue-based; conditions: in vivo
Summary of the method: (§2)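 Rats, three per group, injected with 10 μCi tracer in 0.2 mL saline via the femoral vein under ether anesthesia and killed by cardiac excision at the stated time. Cortex (frontal plus occipital), striatum, hippocampus, cerebellum and hypothalamus were dissected, weighed and gamma-counted. Values are % dose/g, calculated by comparison with counts of a 100-fold diluted aliquot of the injected dose.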

[3] = Distribution ratio in striatum and cerebellum was determined after 120 min of intravenous administration of the compound; [125I]- is used as radioactive isotope; format: ADME, tissue-based; conditions: rat, 2 h
Summary of the method: (§3)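 Rats, three per group, given 10 μCi tracer in 0.2 mL saline into the femoral vein under ether anesthesia, then killed by cardiac excision at the stated time. Brain regions were dissected, weighed and counted. Percent dose/g was calculated against a 1% diluted aliquot of the injected dose. The ratio is (region − cerebellum)/cerebellum on a % dose/g basis, with cerebellum as background.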

[4] = Regional brain distribution in rat cerebellum was determined after 2 min of intravenous administration of the compound; [125I]- is used as radioactive isotope; format: ADME, tissue-based; conditions: in vivo; summary of the method: as §2
[5] = molecular target: Sodium-dependent serotonin transporter (Homo sapiens, UniProt P31645); assay: Binding affinity for serotonin transporter expressed in […] cells; format: cell-based
Sequence of Sodium-dependent serotonin transporter (P31645 whole entry): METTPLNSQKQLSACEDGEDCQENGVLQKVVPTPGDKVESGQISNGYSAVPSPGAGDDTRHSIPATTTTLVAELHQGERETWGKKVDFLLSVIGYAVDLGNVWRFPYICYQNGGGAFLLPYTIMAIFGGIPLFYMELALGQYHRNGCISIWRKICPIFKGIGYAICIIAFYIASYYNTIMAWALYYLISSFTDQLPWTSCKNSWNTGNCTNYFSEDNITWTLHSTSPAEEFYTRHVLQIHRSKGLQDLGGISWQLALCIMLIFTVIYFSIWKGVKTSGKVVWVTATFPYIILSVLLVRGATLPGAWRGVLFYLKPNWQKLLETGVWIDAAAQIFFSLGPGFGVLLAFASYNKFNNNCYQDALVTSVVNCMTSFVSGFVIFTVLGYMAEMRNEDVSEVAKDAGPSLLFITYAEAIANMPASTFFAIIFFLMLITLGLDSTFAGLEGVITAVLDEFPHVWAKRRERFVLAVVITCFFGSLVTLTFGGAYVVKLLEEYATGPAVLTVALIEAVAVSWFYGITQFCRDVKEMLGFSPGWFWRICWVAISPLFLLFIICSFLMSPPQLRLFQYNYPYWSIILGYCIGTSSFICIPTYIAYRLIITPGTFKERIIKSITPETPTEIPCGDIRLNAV
Summary of the method: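 Membranes from confluent pig kidney LLC-PK₁ cells stably expressing the respective transporter, homogenized and pelleted, 30–40 μg protein. Incubated with 0.4 nM [¹²⁵I]IPT or [¹²⁵I]IDAM and 8–10 competitor concentrations (10⁻¹⁰ to 10⁻⁵ M) in 50 mM Tris-HCl pH 7.4, 120 mM NaCl, 0.1% BSA, 1 h at room temperature. Nonspecific binding was defined with 10 μM CFT for IPT and 1 μM IDAM for IDAM. Filtration, gamma counting, nonlinear regression for Ki.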

[6] = Biodistribution in rat spleen was determined after 30 min of intravenous administration of the compound; [125I]- is used as radioactive isotope; format: ADME, organism-based; conditions: in vivo, 0.5 h
Summary of the method: (§4)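 Rats, three per group, under ether anaesthesia, received 10 μCi of [¹²⁵I]-labelled tracer in 0.2 mL saline into the femoral vein. They were killed by cardiac excision under ether at each time point. Organs were removed, weighed and counted. Percent dose per organ was calculated against counts of a 1% aliquot of the injected dose (100-fold diluted) counted at the same time.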

[7] = Regional brain distribution in rat hippocampus was determined after 6 hours of intravenous administration of the compound; [125I]- is used as radioactive isotope; format: ADME, tissue-based; conditions: in vivo; summary of the method: as §2
[8] = Distribution ratio in hypothalamus and cerebellum was determined after 30 min of intravenous administration of the compound; [125I]- is used as radioactive isotope; format: ADME, tissue-based; conditions: rat, 0.5 h; summary of the method: as §3
[9] = Biodistribution in rat muscle was determined after 60 min of intravenous administration of the compound; [125I]- is used as radioactive isotope; format: ADME, organism-based, Muscle tissue; conditions: in vivo, 1 h; summary of the method: as §4
[10] = Biodistribution in rat kidney was determined after 120 min of intravenous administration of the compound; [125I]- is used as radioactive isotope; format: ADME, organism-based; conditions: in vivo, 2 h; summary of the method: as §1
[11] = Biodistribution in rat kidney was determined after 11 hours of intravenous administration of the compound; [125I]- is used as radioactive isotope; format: ADME, organism-based; conditions: in vivo; summary of the method: as §1
[12] = Distribution ratio in hippocampus and cerebellum was determined after 6 hrs of intravenous administration of the compound; [125I]- is used as radioactive isotope; format: ADME, tissue-based; conditions: rat
Summary of the method: (§5)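 After femoral-vein injection of 10 μCi [¹²⁵I] tracer in 0.2 mL saline under ether anaesthesia (three rats per group), brain regions were dissected, weighed and counted: cortex (frontal plus occipital), hippocampus, hypothalamus and cerebellum. %dose/g was calculated against a diluted injected-dose standard. Ratio = (region − cerebellum)/cerebellum on a %dose/g basis, with cerebellum as the background region.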

[13] = Biodistribution in rat blood was determined after 120 min of intravenous administration of the compound; [125I]- is used as radioactive isotope; format: ADME, organism-based; conditions: in vivo, 2 h; summary of the method: as §1
[14] = Distribution ratio in hypothalamus and cerebellum was determined after 11 hours of intravenous administration of the compound; [125I]- is used as radioactive isotope; format: ADME, tissue-based; conditions: rat; summary of the method: as §5
[15] = Biodistribution in rat blood was determined after 11 hours of intravenous administration of the compound; [125I]- is used as radioactive isotope; format: ADME, organism-based; conditions: in vivo; summary of the method: as §1
[16] = Regional brain distribution in rat hypothalamus was determined after 24 hours of intravenous administration of the compound; [125I]- is used as radioactive isotope; format: ADME, tissue-based; conditions: in vivo; summary of the method: as §2
[17] = Distribution ratio in hippocampus and cerebellum was determined after 2 min of intravenous administration of the compound; [125I]- is used as radioactive isotope; format: ADME, tissue-based; conditions: rat; summary of the method: as §5
[18] = Biodistribution in rat heart was determined after 24 hours of intravenous administration of the compound; [125I]- is used as radioactive isotope; format: ADME, organism-based; conditions: in vivo; summary of the method: as §1
[19] = Regional brain distribution in rat hypothalamus was determined after 60 min of intravenous administration of the compound; [125I]- is used as radioactive isotope; format: ADME, tissue-based; conditions: in vivo, 1 h; summary of the method: as §2
[20] = Biodistribution in rat blood was determined after 24 hours of intravenous administration of the compound; [125I]- is used as radioactive isotope; format: ADME, organism-based; conditions: in vivo; summary of the method: as §1
[21] = Biodistribution in rat muscle was determined after 6 hours of intravenous administration of the compound; [125I]- is used as radioactive isotope; format: ADME, organism-based, Muscle tissue; conditions: in vivo; summary of the method: as §4
[22] = Biodistribution in rat muscle was determined after 120 min of intravenous administration of the compound; [125I]- is used as radioactive isotope; format: ADME, organism-based, Muscle tissue; conditions: in vivo, 2 h; summary of the method: as §4
[23] = Biodistribution in rat heart was determined after 30 min of intravenous administration of the compound; [125I]- is used as radioactive isotope; format: ADME, organism-based; conditions: in vivo, 0.5 h; summary of the method: as §1
[24] = Biodistribution in rat thyroid was determined after 2 min of intravenous administration of the compound; [125I]- is used as radioactive isotope; format: ADME, organism-based, Thyroid gland; conditions: in vivo; summary of the method: as §4
[25] = Regional brain distribution in rat cortex was determined after 24-hours of intravenous administration of the compound; [125I]- is used as radioactive isotope; format: ADME; conditions: in vivo; summary of the method: as §2
[26] = Regional brain distribution in rat cerebellum was determined after 120 min of intravenous administration of the compound; [125I]- is used as radioactive isotope; format: ADME, tissue-based; conditions: in vivo, 2 h; summary of the method: as §2
[27] = Biodistribution in rat skin was determined after 120 min of intravenous administration of the compound; [125I]- is used as radioactive isotope; format: ADME, organism-based, Zone of skin; conditions: in vivo, 2 h; summary of the method: as §4
[28] = Regional brain distribution in rat cortex was determined after 60 min of intravenous administration of the compound; [125I]- is used as radioactive isotope; format: ADME; conditions: in vivo, 1 h; summary of the method: as §2
[29] = Biodistribution in rat skin was determined after 24 hours of intravenous administration of the compound; [125I]- is used as radioactive isotope; format: ADME, organism-based, Zone of skin; conditions: in vivo; summary of the method: as §4
[30] = Biodistribution in rat heart was determined after 120 min of intravenous administration of the compound; [125I]- is used as radioactive isotope; format: ADME, organism-based; conditions: in vivo, 2 h; summary of the method: as §1
[31] = Biodistribution in rat spleen was determined after 6 hours of intravenous administration of the compound; [125I]- is used as radioactive isotope; format: ADME, organism-based; conditions: in vivo; summary of the method: as §4

## CN(C)Cc1ccccc1Oc1ccc(I)cc1N
[1]
  Dose: 0.37%
[2]
  Dose/g: 0.01%
[3]
  Dose/g: 2.53%
[4]
  Dose/g: 0.79% and 0.64%
[5]
  Ki: 0.37 nM
[6]
  Dose: 0.84%
[7]
  Dose/g: 0.059%
[8]
  Dose/g: 1.06%
[9]
  Dose: 12.9%
[10]
  Dose: 1.24%
[11]
  Dose: 0.4%
[12]
  Dose/g: 1.21%
[13]
  Dose: 3.15%
[14]
  Dose/g: 0.44%
[15]
  Dose: 2.52%
[16]
  Dose/g: 0.006%
[17]
  Dose/g: 0.13%
[18]
  Dose: 0.02%
[19]
  Dose/g: 1.18%
[20]
  Dose: 0.7%
[21]
  Dose: 5.01%
[22]
  Dose: 9.18%
[23]
  Dose: 0.32%
[24]
  Dose: 0.1%
[25]
  Dose/g: 0.004%
[26]
  Dose/g: 0.21%
[27]
  Dose: 12.5%
[28]
  Dose/g: 0.95%
[29]
  Dose: 4.02%
[30]
  Dose: 0.13%
[31]
  Dose: 0.11% and 0.05%
